Published values gathered from unrelated publications.

SMILES	target or system	test	conditions	quantity	result
O=c1[nH]c(NCc2ccc(Cl)c(Cl)c2)nc2ncn(CCN3CCOCC3)c12	Eggerthella lenta	microbial growth, agar dilution	48 h	MIC	> 32 µg/mL
O=C(Nc1ccccc1-c1ccc(F)c(F)c1)c1nccnc1C(F)(F)F	Cladosporium cucumerinum	microbial growth		EC50	< 0.1 µg/mL
CCCCOc1ccc(-c2cnc3c(n2)CCCC3)cc1	Haemonchus contortus	parasite motility	48 h, larva	IC50	6.9 µM
Cc1ccc(C(CS(=O)(=O)c2ccccc2)=NNC2=NC(=O)C(=NNc3ccccc3)S2)cc1	SK-MEL-23	cell growth or viability, MTT	0.4 µM, 48 h	viability	50.5%
CCCCCc1ccc(-c2cnc3c(n2)CCCC3)cc1	Haemonchus contortus	parasite motility	72 h, larva	IC50	14.4 µM
Cc1ccc(C(CS(=O)(=O)c2ccccc2)=NNc2nc(C)c(N=Nc3cccc(C)c3)s2)cc1	SK-MEL-23	cell growth or viability, MTT	25 µM, 48 h	viability	44%
Cc1cc(Nc2ncc(Cl)c(Nc3ccccc3S(=O)(=O)C(C)C)n2)c(OC(C)C)cc1C1CCNCC1	NCI-H2228	cell growth or viability, MTT	5 µg/mL, 72 h	inhibition	93.5%
CCCCOc1cccc(-c2cnc3c(n2)CCCC3)c1	Haemonchus contortus	parasite motility	24 h, larva	IC50	~49.5 µM
Cc1ccc(C(CS(=O)(=O)c2ccccc2)=NN=C2N=C(c3ccc(Br)cc3)CS2)cc1	SK-MEL-23	cell growth or viability, MTT	25 µM, 48 h	viability	54.9%
C[C@@H](Oc1cc(-c2cnn(C3CCNCC3)c2)cnc1N)c1c(Cl)ccc(F)c1Cl	NCI-H2228	cell growth or viability, MTT	0.04 µg/mL, 72 h	inhibition	45.9%
CCCCc1cccc(-c2cnc3c(n2)CCCC3)c1	Haemonchus contortus	parasite motility	24 h, larva	IC50	32.4 µM
CCc1cc(Nc2cc(=O)n(CCCCO)c(=O)[nH]2)ccc1C	Eggerthella lenta	microbial growth, agar dilution	48 h	MIC	> 32 µg/mL
